In ChEMBL document CHEMBL4513216, “Probing the Open Global Health Chemical Diversity Library for Multistage-Active Starting Points for Next-Generation Antimalarials” (ACS Infect Dis, 2020):

Experiment: Toxicity liver stage against HepG2, at 10uM
Assay type: cell-based
Design: test concentration 10 uM, cell line HepG2-A16-CD81EGFP
Settings: human, HepG2-A16-CD81EGFP cells; read-out: INHIBITION
Procedure, shortened: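 Uninfected HepG2-A16-CD81EGFP cells, 3 × 10^3 per well, 1536-well, plated on prespotted compound at 10 μM final, parasite-free screening media added to match infected plates; puromycin 10 μM positive, DMSO 0.5% negative; run in parallel with 48 h PbLuc assay at 37 °C, 5% CO2; viability by CellTiter-Glo luminescence, normalized to controls.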

SMILES	cytotoxicity at 10 µM
Cn1nc(Br)nc1Sc1ccccc1NC(=O)C1CC1	3.62%
COc1nn(C)cc1C(=O)N1CCC(c2nnc(C(C)C)o2)CC1	13.5%
O=C(NCc1c(F)cccc1F)C1CN(C(=O)c2cnccn2)C1	-12.2%
CCOC(=O)CNC(=O)C1CN(C(=O)c2cnccn2)C1	2.63%
O=C(Cc1cccs1)NCC1(O)CCc2ccccc2C1 (stereo unspecified)	-10.1%
CCOCc1cncc2c1CCN(S(=O)(=O)c1ccccc1)C2	14.6%
CN1Cc2c(C(=O)N3CCOCC3)ncn2-c2ccccc2S1(=O)=O	-1.58%
O=C(C1CCN(c2nc3nc[nH]c(=O)c3s2)CC1)N1CCCCC1	-5.55%
CN1[C@H](Cn2cccn2)C[C@@H]2CN(C(=O)Cc3cccs3)CC[C@@H]21	9.58%
O=C1CC2(CCCCN2C(=O)c2ccsc2)CN1CC1CC1 (stereo unspecified)	2.84%
CCN1CCCC(O)(CNCc2ccncc2)C1 (stereo unspecified)	-2.93%
CCOC(=O)c1cc(C(C)(O)CCC=C(C)C)on1 (stereo unspecified)	2.3%
NC(=O)CN1CCCC(c2ccnc(Nc3ncccn3)c2)C1 (stereo unspecified)	10.1%
Cc1csc(Nc2cc(C3CN(C(C)C)C3)nc(C)n2)n1	-7.56%
CS(=O)(=O)N1CCCC(Cc2cnc(Br)cn2)CC1 (stereo unspecified)	-2.46%
Cc1cc(C)nc(N2CCC(c3noc(C)n3)CC2)n1	-9.08%
CC(=O)Nc1nc(C2CN(C(=O)C3CCC3)C2)cs1	-21.9%
CCC(=O)N1CCC2(CC1)CNC(=O)c1cc(C)ccc1O2	-20%
Cc1nc(Nc2ncccn2)cc(C2CN(C(=O)c3cccnc3)C2)n1	4.42%
O=C(c1cccs1)N1CCc2c(nc(N3CCCCC3)[nH]c2=O)C1	-14.5%
Cc1ccc(CN2CCCC(c3nn(C)c4nccnc34)C2)s1 (stereo unspecified)	-10.6%
CC(C)C(=O)N1Cc2ccccc2CC2(CCCN2C)C1 (stereo unspecified)	4.51%
Cn1cc(C2CCCN2C(=O)c2cnc(-c3cccs3)s2)cn1 (stereo unspecified)	4.99%

SMILES	cytotoxicity at 10 µM
COc1cc(CNC(C)c2nnc3n2CCC3)cc(OC)c1 (stereo unspecified)	-41.7%
CCOCCCNC(=O)c1cccn1Cc1cccnc1	-43.8%
Cc1cc(CN(CCO)Cc2cc(Br)ccc2F)no1	3.46%
Cc1nc(NC(=O)NCc2cccnc2NCCN(C)C)sc1C	4.51%
COc1cc(C(=O)O)ccc1OCC(=O)NCCc1ccccc1	-10.6%
CCC(C)c1csc(NC(=O)c2sc(-c3nnc[nH]3)nc2C)n1 (stereo unspecified)	-35.5%
Cc1noc(CCCC(=O)N2CSCC2C(=O)NCC2CC2)n1 (stereo unspecified)	-44.9%
FC(F)(F)c1cc(C2CCCN(Cc3ccncc3)C2)n[nH]1 (stereo unspecified)	-52.8%
COC(=O)c1sc(C(NC(=O)c2ccccc2)C2CC2)nc1C (stereo unspecified)	0.0726%
CCN1CCN(C(=O)c2csnn2)c2ccccc21	-1.46%
Cc1nn(C)c(C)c1C1COCCN1C(=O)CSC(C)(C)C (stereo unspecified)	4.22%
CC(C)N(C)S(=O)(=O)N(Cc1cccs1)CC1CCCO1 (stereo unspecified)	-53.7%
COc1ccc(NC(=O)N2CCC(c3nnc[nH]3)CC2)cc1C	15.8%
CC(=O)N1CCC(NC(=O)c2cc(Cl)ccc2-n2cnnn2)CC1	8.72%
CCN(CC)c1ccc(CNC(=O)c2cnccn2)cn1	-104%
COCCn1cc(C(=O)N2CCCC2c2noc(C)n2)ccc1=O (stereo unspecified)	-9.8%
Cc1ccc(NC(C)C(=O)N(C)Cc2cccc(F)c2)cc1C(N)=O (stereo unspecified)	11.4%
CN(CC(=O)N(C)C1CCN(CC2CCOC2)CC1)c1ccccc1 (stereo unspecified)	-9.45%
NC(=O)Cn1cc(NC(=O)NCC2CCN(c3ccccc3)C2)cn1 (stereo unspecified)	1.95%
CCCNC(=O)Nc1ccn(CCCOC)n1	-2.11%
CN(C(=O)CCc1ccsc1)S(C)(=O)=O	0.347%
COc1ccc(C(C)NC(=O)Nc2nccs2)cc1OC (stereo unspecified)	4.37%
Cc1nnc(NC(=O)NC(C)C(=O)NC2CCCC2)s1 (stereo unspecified)	-0.334%

SMILES	cytotoxicity at 10 µM
CC(NC(=O)c1cccnc1N(C)C)c1ccccc1Br (stereo unspecified)	17.7%
CCc1nc(CNC(C)(CO)C2CCCCC2)no1 (stereo unspecified)	-13.1%
Cc1cc(S(=O)(=O)NCC[S+](C)[O-])c(F)cc1F (stereo unspecified)	-4.23%
CCn1c(CN(C)Cc2cnc(C)s2)nc2c(F)cccc21	-42%
N#Cc1cc(F)c(NCCc2ccc(S(N)(=O)=O)cc2)c(F)c1	-53.9%
CC(NC(=O)Cn1cccnc1=O)c1ccc(C(F)(F)F)cc1 (stereo unspecified)	8.2%
COc1cccc(CNC(CN2CCN(C)CC2)c2ccccc2)c1 (stereo unspecified)	12.5%
Cc1ccc(CC(=O)N2CCOC(c3nc(C)n[nH]3)C2)cn1 (stereo unspecified)	-3.28%
c1cnc(N2CCc3onc(CN4CCCC4)c3C2)cn1	-3.09%
Cc1nnc([C@@]23CCO[C@@H]2CCN(Cc2nccs2)C3)o1	-104%
CC[C@H]1COCCN1C(=O)c1cnc(N2CCN(C)CC2)nc1C	-12.4%
COc1cc(O)ccc1CN1CCN(C2CCc3ccccc3C2)CC1 (stereo unspecified)	-1.33%
CC(=O)c1cccc(-c2nc3c([nH]2)CCNC3)c1F	-50.5%
CCC(NC(=O)CCCN1CCCCC1)c1cn2cccnc2n1 (stereo unspecified)	8.09%
Cc1cc(N2CCCN(C(=O)CSCC3CC3)CC2)ccn1	-1.9%
COc1ncccc1CN1CC[C@@]2(O)CCN(C(=O)C3CCC3)C[C@H]2C1	9.31%
CN(C)C[C@H]1C[C@H](CO)CN(C(=O)c2cc(S(N)(=O)=O)ccc2F)C1	11.9%
Cc1ncc(C(=O)N2CC[C@@]3(O)CCN(C(=O)N(C)C)C[C@H]3C2)cn1	-46.3%
COc1ccc(F)c(CNC2CCCc3nc(N(C)C)ncc32)c1 (stereo unspecified)	1.81%
O=C(NCc1cnn2cccnc12)C1CC(=O)N(Cc2cccnc2)C1 (stereo unspecified)	8.21%
CN(CCC1CCOCC1)[C@@H]1c2ccccc2C2(CCNCC2)[C@H]1O	-3.23%
COc1ccc(OC)c(CNC2CCCc3nc(N(C)C)ncc32)c1 (stereo unspecified)	-11.2%
c1nc2c(c(NC3COC4(CCCC4)C3)n1)CCNCC2 (stereo unspecified)	0.383%

SMILES	cytotoxicity at 10 µM
CC(C)NCc1cccnc1N1CCN(c2ccccn2)CC1	-3.85%
Cc1ccc(-c2ccnc(NCC(O)c3ccc(O)cc3)n2)c(C)n1 (stereo unspecified)	0.781%
CC(C)c1nccn1C(C)C(=O)N1CCN(S(C)(=O)=O)CC1 (stereo unspecified)	-4.32%
Cc1nnc(CN(C)CC2(O)CCCN(CCC3CCCCC3)C2=O)o1 (stereo unspecified)	17.1%
O=C(C1CC2(CCNCC2)CN1)N1CCN(c2ccccc2)CC1 (stereo unspecified)	-8.6%
CNS(=O)(=O)c1ccsc1C(=O)OC	7.54%
COCCCN1CC2(CCCN(c3ncc(Cl)cc3F)C2)CCC1=O (stereo unspecified)	-13.1%
Cc1ccc(CN2CCN(C(=O)c3ccccc3O)C(C)C2=O)cc1 (stereo unspecified)	6.31%
CCCn1cc(S(=O)(=O)N[C@H]2CN(CC(N)=O)C[C@@H]2C2CC2)cn1	-11.7%
CC(=O)NCC1CCN(CC2CCOc3ccccc3C2)CC1 (stereo unspecified)	10.3%
CCC[C@@H]1CN(S(=O)(=O)c2ccc(C)c(F)c2)C[C@H]1N(C)C	26.7%
Cc1cc(C)n(-c2cc(N3CCN(C(=O)C(C)(C)C)CC3)nc(C)n2)n1	37.1%
Cn1cccc1C1CCCCCN1C(=O)c1ccc(NC2CC2)nc1 (stereo unspecified)	-9.24%
O=C(CN1CCC(c2ccccc2)C1)NCC(F)(F)F (stereo unspecified)	-5.28%
Cc1cc(C)c(CNC(=O)NCc2ccncc2)c(=O)[nH]1	-5.59%
CCc1ccc(C(=O)N2CCN(CC(O)c3ccccc3)CC2)o1 (stereo unspecified)	-2.54%
OC(COCc1ccccc1)CN1CCC(c2ccn[nH]2)CC1 (stereo unspecified)	-13.6%
OC(COc1ccc(F)cc1)CN1CCC(c2ccn[nH]2)CC1 (stereo unspecified)	0.923%
CCn1ncc2c1CCCC2NCc1cc(OC)cc(OC)c1 (stereo unspecified)	3.24%
Cc1cc(C(=O)NS(C)(=O)=O)c(C)n1-c1ccccc1	-8.81%
COc1cccc(CNC(=O)CN2CCCC(Cn3cncn3)C2)c1 (stereo unspecified)	-18.2%
Cc1ccc(NC2CCN(C(=O)c3ccc(Cl)cc3F)CC2)nn1	-17.7%
CCc1cc(C(=O)N2CCC(Nc3ccc(C)nn3)CC2)sc1C	-1.03%

SMILES	cytotoxicity at 10 µM
Cc1nccn1CCCC(=O)N1CCC(Nc2cccnn2)CC1	-17.3%
CC1(C)CN(C(=O)NCCc2ccn(-c3ccccc3)n2)CCO1	2.21%
CCCc1nnsc1C(=O)N1CCN(CC(O)C2CC2)CC1 (stereo unspecified)	-7.78%
c1ccc(N2CC[C@H](OCC3CC3)[C@@H]2Cc2cccnc2)nc1	7.53%
O=C(O)c1cc2c(nc1-c1cncnc1)CCN(C1CCOC1)CC2 (stereo unspecified)	-1.61%
CN(C)Cc1cc(C2CCCCN2S(=O)(=O)c2cccc(Cl)c2)nn1C (stereo unspecified)	-8.63%
c1cnc(N2CCO[C@H]3CN(Cc4c[nH]cn4)C[C@H]32)cn1	9.49%
O=C(C1CN(c2ncc(F)cn2)CC12CCOCC2)N1CC=CC1 (stereo unspecified)	9.49%
Cn1ccnc1CN1C[C@H](N2CCOCC2)[C@@H]2OCCC[C@@H]21	7.19%
CS(=O)(=O)NCc1cc(=O)n2c(n1)CN(CC1CC1)CCC2	-104%
O=C(c1cc[nH]n1)N1CCC(F)(F)C2(CCN(c3ccccn3)C2)C1 (stereo unspecified)	2.38%
O=C1CO[C@@H]2CN(CC3CCOCC3)C[C@H]2N1CC1CC1	1.57%
CCN1Cc2ccccc2CC2(CCN(CC(=O)O)CC2)C1=O	-4.87%
COCCN1CCc2ncnc(OC(C)C)c2CC1	8.26%
Cc1occc1C(=O)N1CCC2(CCCN(c3ncc(F)cn3)C2)C1 (stereo unspecified)	-102%
COCC1CC2(CCN(Cc3cnn(C)c3)CC2)CN1C(C)C (stereo unspecified)	2.91%
CC(C)N1[C@H](Cn2cncn2)C[C@@H]2CN(Cc3nccn3C)CC[C@@H]21	-106%
CC(C)CS(=O)(=O)N1C[C@@H]2C[C@H](C(=O)N(C)C)[C@H](C1)O2	8.66%
O=C(Cc1cnccn1)N1C[C@@H]2CC[C@H]1CN(Cc1cscn1)C2	1.88%
